We go through 13 compounds from ChEMBL document CHEMBL1142657, “Imidazolidin-4-one derivatives of primaquine as novel transmission-blocking antimalarials” (J Med Chem, 2005).

The test system of data set [1] is Culicidae. Put plainly: Percentage of Plasmodium berghei ANKA infected Anopheles stephensi mosquitos after treatment with the compound at a dosage of 10 umol.1/kg. The data set is classed as functional. The gist of the method:
(§1)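 BalbC mice were infected ip with 10⁷ P. berghei ANKA-parasitized erythrocytes. After 4 days, gametocytes and exflagellation were confirmed on Giemsa smears, and mice were randomized into groups of six. Each received a single ip dose (10 or 50 µmol/kg; controls given PBS). 2 h later, anesthetized mice were placed on Anopheles stephensi cages. Read-outs: % mosquitoes with oocysts, and mean oocysts per infected mosquito (SE).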

For data set [2], the system named is Culicidae. The data set is described as follows: Percentage of Plasmodium berghei ANKA infected Anopheles stephensi mosquitos after treatment with the compound at a dosage of 50 umol.1/kg. The data set is classed as functional. A digest of the protocol:
as §1

The nature of data set [3]: Mean number of Plasmodium berghei ANKA […] production in Anopheles stephensi mosquito after treatment with the compound at a dosage 0 umol.1/kg. The data set is classed as functional, Culicidae. A digest of the protocol: as §1
A short description of data set [4]: Mean number of Plasmodium berghei ANKA […] production in Anopheles stephensi mosquito after treatment with the compound at a dosage 10 umol.1/kg. The data set is classed as functional, Culicidae. A digest of the protocol:
as §1

A short description of data set [5]: Mean number of Plasmodium berghei ANKA […] production in Anopheles stephensi mosquito after treatment with the compound at a dosage 50 umol.1/kg. The data set is classed as functional, Culicidae. The gist of the method: as §1
Data set [6] is described as follows: Percent hydrolysis to the corresponding amino acid product 3, in pH 7.4 phosphate buffer at 37C after 3 days of treatment with the compound. The data set is classed as ADME, Homo sapiens. The following applies: read-out: Hydrolysis. A digest of the protocol: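 Hydrolysis followed in pH 7.4 phosphate saline buffer at 37 °C. Substrate and amino acid product were measured by reversed-phase HPLC (pH 4.75 sodium acetate/acetonitrile gradient with triethylamine). Reported as % conversion after 3 days and as half-life in days.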

Data set [7] can be described thus: Percent hydrolysis to the corresponding amino acid product 3, in 80% human plasma at 37C after 3 days of treatment with the compound. The data set is classed as ADME, cell-free. The following applies: 72 h. The gist of the method:
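Aliquots were quenched in acetonitrile and centrifuged. Supernatant went to reversed-phase HPLC (pH 4.75 sodium acetate/acetonitrile gradient with triethylamine) for substrate and amino acid product. Reported as % hydrolysis after 3 days.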

The subject of data set [8] is Culicidae. The data set is described as follows: Percentage of Plasmodium berghei ANKA infected Anopheles stephensi mosquitos after treatment with the compound at a dosage of 0 umol.1/kg. The data set is classed as functional. A digest of the protocol: as §1

For the compound `COc1cc(NC(C)CCCN2C(=O)[C@H](Cc3ccccc3)NC23CCCCCC3)c2ncccc2c1` (stereo partly drawn), the Infectedmosquitoes is 90% with Culicidae [1] and 0% with Culicidae [2]. Further, the Activity in data set [3] was 120; in data set [4] it was 78.9; in data set [5], 0. Besides, the degraded at 72 h in data set [6] amounted to 10%.

As to `COc1cc(NC(C)CCCN2C(=O)[C@H](C)NC23CCCCC3)c2ncccc2c1` (stereo partly drawn), the figures for the Infectedmosquitoes in the data set on Culicidae [1] and with Culicidae [2] were 20% and 0%, respectively. Besides, the figures for the Activity in data set [3], in data set [4] and in data set [5] were 83.2, 0.8 and 0, respectively. In data set [7], this compound displayed a Hydrolysis of 9%.

Turning to `COc1cc(NC(C)CCCN2C(=O)[C@H](CC(C)C)NC2(C)C)c2ncccc2c1` (stereo partly drawn), the Infectedmosquitoes came to 30% in the data set with Culicidae [1] and 20% in the data set with Culicidae [2]. Moreover, the Activity in data set [3] turned out to be 120; in data set [4], 13.7; in data set [5] it was 1. Moreover, the degraded at 72 h in data set [6] was 10%.

As to `COc1cc(NC(C)CCCN)c2ncccc2c1` (stereo not drawn) [PRIMAQUINE], the Infectedmosquitoes stood at 0% in the data set on Culicidae [8], 10% in the data set with Culicidae [1] and 50% with Culicidae [2]. Besides, the Activity in data set [3] was 83.2; in data set [4], 2.6; in data set [5], 0.

Consider `COc1cc(NC(C)CCCN2C(=O)CNC23CCCCC3)c2ncccc2c1` (stereo not drawn), for which the Infectedmosquitoes in the data set on Culicidae [8] stood at 65%; in the data set on Culicidae [1], 25%; in the data set on Culicidae [2] it was 0%. The Activity in data set [3] stood at 105; in data set [4], 7.4; in data set [5], 0.

On to `COc1cc(NC(C)CCCN2C(=O)CNC2(C)C)c2ncccc2c1` (stereo not drawn), for which the Infectedmosquitoes is 21% in the data set with Culicidae [1] and 0% in the data set with Culicidae [2]. The Activity in data set [3] came to 105; in data set [4], 6.1; in data set [5], 0. In addition, the Hydrolysis in data set [7] came to 16%.

In the case of `COc1cc(NC(C)CCCN2C(=O)[C@H](Cc3ccccc3)NC23CCCC3)c2ncccc2c1` (stereo partly drawn), the Infectedmosquitoes came to 65% with Culicidae [1] and 0% in the data set on Culicidae [2]. Further, the Activity in data set [3] stood at 66.1; in data set [4], 51.6; in data set [5] it was 0. For the same compound, in data set [7], the Hydrolysis came out at 3%.

In the data set with Culicidae [1], `COc1cc(NC(C)CCCN2C(=O)[C@H](C(C)C)NC23CCCCCC3)c2ncccc2c1` (stereo partly drawn) displayed an Infectedmosquitoes of 65%. Further, the figures for the Activity in data set [3] and in data set [4] were 120 and 17.7, respectively.

In the case of `COc1cc(NC(C)CCCN2C(=O)[C@H](C(C)C)NC23CCCC3)c2ncccc2c1` (stereo partly drawn), the figures for the Infectedmosquitoes in the data set with Culicidae [1] and in the data set on Culicidae [2] were 35% and 15%, respectively. In addition, the figures for the Activity in data set [3], in data set [4] and in data set [5] were 51, 4.2 and 0.5, respectively. The compound also yielded a Hydrolysis in data set [7] of 5%.

Consider `COc1cc(NC(C)CCCN2C(=O)[C@H](Cc3ccccc3)NC23CCCCC3)c2ncccc2c1` (stereo partly drawn), for which the Infectedmosquitoes with Culicidae [1] amounted to 83%; in the data set on Culicidae [2], 0%. For the same compound, the Activity in data set [3] was 83.2; in data set [4], 71; in data set [5], 0.

As for `COc1cc(NC(C)CCCN2C(=O)[C@H](Cc3ccccc3)NC2(C)C)c2ncccc2c1` (stereo partly drawn), the results for the Infectedmosquitoes with Culicidae [1] and in the data set with Culicidae [2] were 76% and 0%, respectively. Further, the results for the Activity in data set [3], in data set [4] and in data set [5] were 66.1, 61.2 and 0, respectively. Besides, the degraded at 72 h in data set [6] was 6%.

For the compound `COc1cc(NC(C)CCCN2C(=O)[C@H](C(C)C)NC2(C)C)c2ncccc2c1` (stereo partly drawn), the results for the Infectedmosquitoes in the data set on Culicidae [1] and with Culicidae [2] were 25% and 5%, respectively. Also, the Activity stood at 105 in data set [3], 5 in data set [4] and 0.9 in data set [5].

`COc1cc(NC(C)CCCN2C(=O)[C@H](C(C)C)NC23CCCCC3)c2ncccc2c1` (stereo partly drawn): the Infectedmosquitoes worked out at 85% in the data set with Culicidae [1] and 25% with Culicidae [2]. Moreover, the Activity in data set [3] turned out to be 51; in data set [4] it was 61.1; in data set [5], 0.4. Further, in data set [6], the degraded at 72 h was determined as 8%.
